# Experimental data taken from ChEMBL document CHEMBL3085676, “Self-assembly to function: design, synthesis, and broad spectrum antimicrobial properties of short hybrid E-vinylogous lipopeptides” (J Med Chem, 2013).
# The source made the active and inactive calls. The calls are words filed in the database; no cut-off is given here.
# Test system: Escherichia coli
# Test: Antibacterial activity against Escherichia coli K-12 NCIM 2563 assessed as disruption of cell membrane at 50 uM after 1 hr by atomic force microscopic analysis
# Assay type: functional, organism-based
# Conditions: not given
# Summary of the method: (§1)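 E. coli grown in MHB and C. albicans in potato dextrose broth were pelleted and resuspended in deionized water. Cells incubated with 50 µM peptide at 37 °C for 1 h, dried 30 min at 25 °C on poly-L-lysine glass, and imaged by AFM in intermittent contact mode. Peptide-free cells served as control.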
row,Compound,Activity
1,CCCCCCCC(=O)N[C@H](/C=C/C(=O)N[C@@H](CCCCN)C(=O)N[C@H](/C=C/C(=O)N[C@@H](CCCCN)C(N)=O)Cc1ccc(O)cc1)Cc1ccc(O)cc1,Active
2,CCCCCCCCCCCC(=O)N[C@@H](C)/C=C/C(=O)N[C@@H](CCCCN)C(=O)N[C@@H](C)/C=C/C(=O)N[C@@H](CCCCN)C(N)=O,Active

# Test system: Klebsiella pneumoniae
# Test: Antibacterial activity against Klebsiella pneumoniae NCIM 2957 after 18 to 20 hrs by broth dilution assay
# Assay type: functional
# Conditions: not given
# Summary of the method: (§2)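 Two-fold serial dilutions in Mueller-Hinton broth, run in triplicate. Overnight 37 °C cultures diluted to 10⁶ CFU/mL and added 1:1 to the peptide, then incubated at 37 °C for 18-20 h. Growth was read as absorbance at 492 nm against no-peptide controls. MIC taken as the lowest concentration giving complete inhibition or killing. Reproducible across three independent triplicates.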
row,MIC [µg/mL],Compound
1,50,CCCCCCCC(=O)N[C@H](/C=C/C(=O)N[C@@H](CCCCN)C(=O)N[C@H](/C=C/C(=O)N[C@@H](CCCCN)C(N)=O)Cc1ccc(O)cc1)Cc1ccc(O)cc1
2,3.12,CCCCCCCCCCCC(=O)N[C@@H](C)/C=C/C(=O)N[C@@H](CCCCN)C(=O)N[C@@H](C)/C=C/C(=O)N[C@@H](CCCCN)C(N)=O

# Test system: Saccharomyces cerevisiae
# Test: Antifungal activity against Saccharomyces cerevisiae NCIM 3454 after 48 to 72 hrs
# Assay type: functional
# Conditions: not given
# Summary of the method: (§3)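 Peptide in water was serially diluted two-fold in potato dextrose broth and mixed 1:1 with yeast suspension at 2×10³ CFU/ml. Incubated at 25 °C for 48-72 h, with growth read as absorbance at 620 nm against a peptide-free culture. MIC was the lowest concentration giving complete growth inhibition. Run in triplicate.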
row,MIC [µg/mL],Compound
1,12.5,CCCCCCCC(=O)N[C@H](/C=C/C(=O)N[C@@H](CCCCN)C(=O)N[C@H](/C=C/C(=O)N[C@@H](CCCCN)C(N)=O)Cc1ccc(O)cc1)Cc1ccc(O)cc1
2,3.12,CCCCCCCCCCCC(=O)N[C@@H](C)/C=C/C(=O)N[C@@H](CCCCN)C(=O)N[C@@H](C)/C=C/C(=O)N[C@@H](CCCCN)C(N)=O

# Test system: not listed separately
# Test: Hemolytic activity in human RBC after 1 hr
# Assay type: ADME, cell-based
# Conditions: erythrocyte
# Summary of the method: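 Fresh EDTA-collected human RBCs washed four times in Tris-buffered saline (10 mM Tris, 150 mM NaCl, pH 7.2) and used at 4% v/v, mixed 1:1 with two-fold serially diluted peptide (top 100 µg/ml before mixing). Incubated at 37 °C for 1 h and centrifuged; supernatant hemoglobin read at 540 nm. Buffer and 1% Triton-X served as negative and positive controls. Percent hemolysis = (A−A_N)/(A_P−A_N)×100. Run in duplicate.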
row,Compound,HD10 [µg/mL]
1,CCCCCCCC(=O)N[C@H](/C=C/C(=O)N[C@@H](CCCCN)C(=O)N[C@H](/C=C/C(=O)N[C@@H](CCCCN)C(N)=O)Cc1ccc(O)cc1)Cc1ccc(O)cc1,54
2,CCCCCCCCCCCC(=O)N[C@@H](C)/C=C/C(=O)N[C@@H](CCCCN)C(=O)N[C@@H](C)/C=C/C(=O)N[C@@H](CCCCN)C(N)=O,48

# Test system: Candida albicans
# Test: Antifungal activity against Candida albicans NCIM 3471 after 48 to 72 hrs
# Assay type: functional
# Conditions: not given
# Summary of the method: as §3
row,MIC [µg/mL],Compound
1,12.5,CCCCCCCC(=O)N[C@H](/C=C/C(=O)N[C@@H](CCCCN)C(=O)N[C@H](/C=C/C(=O)N[C@@H](CCCCN)C(N)=O)Cc1ccc(O)cc1)Cc1ccc(O)cc1
2,3.12,CCCCCCCCCCCC(=O)N[C@@H](C)/C=C/C(=O)N[C@@H](CCCCN)C(=O)N[C@@H](C)/C=C/C(=O)N[C@@H](CCCCN)C(N)=O

# Test system: Escherichia coli
# Test: Antibacterial activity against Escherichia coli expressing pUC19 plasmid assessed as disruption of cytoplasmic membrane at 20 ug/mL after 1 hr by beta-galactosidase leakage assay
# Assay type: functional, organism-based
# Conditions: not given
# Summary of the method: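 E. coli TOP10 transformed with pUC19 (lacZ) grown in LB with 100 µg/ml ampicillin at 37 °C to A660 0.6, then washed three times. Peptide stock (200 µg/ml) added 1:10 to cells and incubated at 37 °C for 1 h. After centrifugation, supernatant was mixed with 4-methylumbelliferyl substrate and fluorescence followed for 1 h. Initial velocities used; water blank; triplicates.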
row,Compound,Activity
1,CCCCCCCCCCCC(=O)N[C@@H](C)/C=C/C(=O)N[C@@H](CCCCN)C(=O)N[C@@H](C)/C=C/C(=O)N[C@@H](CCCCN)C(N)=O,inactive

# Test system: Nakaseomyces glabratus
# Test: Antifungal activity against Candida glabrata NCIM 3237 after 48 to 72 hrs
# Assay type: functional
# Conditions: not given
# Summary of the method: as §3
row,MIC [µg/mL],Compound
1,25,CCCCCCCC(=O)N[C@H](/C=C/C(=O)N[C@@H](CCCCN)C(=O)N[C@H](/C=C/C(=O)N[C@@H](CCCCN)C(N)=O)Cc1ccc(O)cc1)Cc1ccc(O)cc1
2,6.25,CCCCCCCCCCCC(=O)N[C@@H](C)/C=C/C(=O)N[C@@H](CCCCN)C(=O)N[C@@H](C)/C=C/C(=O)N[C@@H](CCCCN)C(N)=O

# Test system: Salmonella typhimurium
# Test: Antibacterial activity against Salmonella typhimurium NCIM 2501 after 18 to 20 hrs by broth dilution assay
# Assay type: functional, Salmonella enterica subsp. enterica serovar Typhimurium
# Conditions: Salmonella enterica
# Summary of the method: as §2
row,MIC [µg/mL],Compound
1,50,CCCCCCCC(=O)N[C@H](/C=C/C(=O)N[C@@H](CCCCN)C(=O)N[C@H](/C=C/C(=O)N[C@@H](CCCCN)C(N)=O)Cc1ccc(O)cc1)Cc1ccc(O)cc1
2,6.25,CCCCCCCCCCCC(=O)N[C@@H](C)/C=C/C(=O)N[C@@H](CCCCN)C(=O)N[C@@H](C)/C=C/C(=O)N[C@@H](CCCCN)C(N)=O

# Test system: Pseudomonas aeruginosa
# Test: Antibacterial activity against Pseudomonas aeruginosa NCIM 5029 after 18 to 20 hrs by broth dilution assay
# Assay type: functional
# Conditions: not given
# Summary of the method: as §2
row,MIC [µg/mL],Compound
1,50,CCCCCCCC(=O)N[C@H](/C=C/C(=O)N[C@@H](CCCCN)C(=O)N[C@H](/C=C/C(=O)N[C@@H](CCCCN)C(N)=O)Cc1ccc(O)cc1)Cc1ccc(O)cc1
2,6.25,CCCCCCCCCCCC(=O)N[C@@H](C)/C=C/C(=O)N[C@@H](CCCCN)C(=O)N[C@@H](C)/C=C/C(=O)N[C@@H](CCCCN)C(N)=O

# Test system: Escherichia coli
# Test: Antibacterial activity against Escherichia coli K-12 NCIM 2563 after 18 to 20 hrs by broth dilution assay
# Assay type: functional
# Conditions: not given
# Summary of the method: as §2
row,MIC [µg/mL],Compound
1,25,CCCCCCCC(=O)N[C@H](/C=C/C(=O)N[C@@H](CCCCN)C(=O)N[C@H](/C=C/C(=O)N[C@@H](CCCCN)C(N)=O)Cc1ccc(O)cc1)Cc1ccc(O)cc1
2,6.25,CCCCCCCCCCCC(=O)N[C@@H](C)/C=C/C(=O)N[C@@H](CCCCN)C(=O)N[C@@H](C)/C=C/C(=O)N[C@@H](CCCCN)C(N)=O

# Test system: Staphylococcus aureus
# Test: Antibacterial activity against Staphylococcus aureus NCIM 5021 after 18 to 20 hrs by broth dilution assay
# Assay type: functional
# Conditions: not given
# Summary of the method: as §2
row,MIC [µg/mL],Compound
1,50,CCCCCCCC(=O)N[C@H](/C=C/C(=O)N[C@@H](CCCCN)C(=O)N[C@H](/C=C/C(=O)N[C@@H](CCCCN)C(N)=O)Cc1ccc(O)cc1)Cc1ccc(O)cc1
2,6.25,CCCCCCCCCCCC(=O)N[C@@H](C)/C=C/C(=O)N[C@@H](CCCCN)C(=O)N[C@@H](C)/C=C/C(=O)N[C@@H](CCCCN)C(N)=O

# Test system: Candida albicans
# Test: Antifungal activity against Candida albicans NCIM 3471 assessed as disruption of cell membrane by atomic force microscopic analysis
# Assay type: functional, organism-based
# Conditions: not given
# Summary of the method: as §1
row,Compound,Activity
1,CCCCCCCC(=O)N[C@H](/C=C/C(=O)N[C@@H](CCCCN)C(=O)N[C@H](/C=C/C(=O)N[C@@H](CCCCN)C(N)=O)Cc1ccc(O)cc1)Cc1ccc(O)cc1,Active
2,CCCCCCCCCCCC(=O)N[C@@H](C)/C=C/C(=O)N[C@@H](CCCCN)C(=O)N[C@@H](C)/C=C/C(=O)N[C@@H](CCCCN)C(N)=O,Active

# Test system: Escherichia coli
# Test: Antibacterial activity against Escherichia coli NCIM 2065 after 18 to 20 hrs by broth dilution assay
# Assay type: functional
# Conditions: not given
# Summary of the method: as §2
row,MIC [µg/mL],Compound
1,25,CCCCCCCC(=O)N[C@H](/C=C/C(=O)N[C@@H](CCCCN)C(=O)N[C@H](/C=C/C(=O)N[C@@H](CCCCN)C(N)=O)Cc1ccc(O)cc1)Cc1ccc(O)cc1
2,6.25,CCCCCCCCCCCC(=O)N[C@@H](C)/C=C/C(=O)N[C@@H](CCCCN)C(=O)N[C@@H](C)/C=C/C(=O)N[C@@H](CCCCN)C(N)=O

# Test system: Cryptococcus neoformans
# Test: Antifungal activity against Cryptococcus neoformans NCIM 3542 after 48 to 72 hrs
# Assay type: functional
# Conditions: not given
# Summary of the method: as §3
row,MIC [µg/mL],Compound
1,25,CCCCCCCC(=O)N[C@H](/C=C/C(=O)N[C@@H](CCCCN)C(=O)N[C@H](/C=C/C(=O)N[C@@H](CCCCN)C(N)=O)Cc1ccc(O)cc1)Cc1ccc(O)cc1
2,6.25,CCCCCCCCCCCC(=O)N[C@@H](C)/C=C/C(=O)N[C@@H](CCCCN)C(=O)N[C@@H](C)/C=C/C(=O)N[C@@H](CCCCN)C(N)=O
